Most compounds without a hit are left out; they make up all but 5.7% or so of the library.
Mdm2-MdmX inh – disrupts the human Mdm2-MdmX interaction; actives 3% (n = 330,000); SaOS-2 split-luciferase Mdm2/MdmX complementation, luminescence; AID 485346; inhibition, % at 8 µM; O15151+Q00987;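 active = inhibition of at least 50% at 8 µM in the primary screen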
Target sequence (O15151 whole entry, looked up): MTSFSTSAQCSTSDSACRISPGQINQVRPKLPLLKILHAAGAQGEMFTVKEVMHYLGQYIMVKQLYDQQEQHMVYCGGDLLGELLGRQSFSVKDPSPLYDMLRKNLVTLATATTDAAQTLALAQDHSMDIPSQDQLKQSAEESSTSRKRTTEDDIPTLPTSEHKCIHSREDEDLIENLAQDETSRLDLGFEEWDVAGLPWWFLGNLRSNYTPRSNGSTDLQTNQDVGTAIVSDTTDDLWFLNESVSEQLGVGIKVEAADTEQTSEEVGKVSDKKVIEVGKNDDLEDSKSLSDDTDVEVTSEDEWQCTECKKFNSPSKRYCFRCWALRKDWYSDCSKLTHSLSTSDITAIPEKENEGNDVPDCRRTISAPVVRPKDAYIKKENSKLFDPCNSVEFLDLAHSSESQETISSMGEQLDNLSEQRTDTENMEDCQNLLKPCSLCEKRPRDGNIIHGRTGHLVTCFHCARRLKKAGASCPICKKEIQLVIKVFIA
Target sequence (Q00987 whole entry, looked up): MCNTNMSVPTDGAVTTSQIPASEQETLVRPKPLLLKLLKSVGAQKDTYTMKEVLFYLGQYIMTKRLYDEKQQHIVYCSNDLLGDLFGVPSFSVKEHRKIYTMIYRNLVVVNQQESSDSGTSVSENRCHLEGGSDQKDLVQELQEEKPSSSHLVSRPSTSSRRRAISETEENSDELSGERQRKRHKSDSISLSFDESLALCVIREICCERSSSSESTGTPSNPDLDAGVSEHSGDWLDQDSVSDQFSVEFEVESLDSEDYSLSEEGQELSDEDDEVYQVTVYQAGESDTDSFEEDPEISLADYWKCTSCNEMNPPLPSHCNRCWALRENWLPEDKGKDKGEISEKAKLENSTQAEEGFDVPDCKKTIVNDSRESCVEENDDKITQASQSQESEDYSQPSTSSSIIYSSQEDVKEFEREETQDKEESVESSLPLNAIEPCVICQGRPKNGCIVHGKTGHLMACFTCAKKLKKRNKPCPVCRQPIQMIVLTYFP
Beta apoptosis – beta cell apoptosis inhibition. INS-1E cytokine-induced death, ATP luminescence, 48 h; percent of positive-control rescue, neutral wells zero. protection from apoptosis, % (concentration not given with the values). actives 0.8% (n = 300,000);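 active = Every replicate reaches about 75%, or at least half do and their mean reaches it too, limit read from the data; inconclusive = At least half of replicates reach the limit but their mean does not; inactive = Under half of replicates reach the limit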;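 note: higher means more ATP so stronger rescue from cytokine killing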
T cruzi repl – blocks replication of Trypanosoma cruzi. T. cruzi beta-gal in NIH3T3, luminescence, 90 h. actives 1.4% (n = 300,000). inhibition, % (concentration not given with the values). AID 1885;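 active = mean inhibition across valid replicates above about 55%, limit read from the data; inconclusive = mean below that limit but half or more replicates reach it; inactive = mean below it, under half of replicates reach it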;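 note: signal also drops with host cell toxicity which is not excluded here; higher percent means less beta-gal luminescence so fewer parasites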
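System: NIH/3T3 fibroblasts plus reporter T. cruzi. Medium: DMEM plus 2% FBS. Probe or stimulus: 5000 reporter trypomastigotes per well. Compound: single 50 nL compound addition per well in DMSO. Incubation: co-culture of at least 90 h after 3 h attachment. Detection: GalScreen β-gal luminescence, detergent lysis, 60 min. Evaluation: parasite load inhibition, %.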
SKKanGAS inh – inhibitors of SKKanGAS S. pyogenes growth in kanamycin (SK-promoter or general growth effect); BacTiter-Glo, 6 h; inhibition, % at 7.5 µM; actives 1.3% (n = 300,000); AID 1662;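 active = mean replicate score, as percent of positive control median, at least 50; inconclusive = mean below 50 but one replicate at or above 50; inactive = mean and every replicate below 50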;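 note: strain carries kanamycin resistance gene driven by streptokinase promoter and grows in 40 µg/ml kanamycin; loss of luminescence reflects streptokinase promoter inhibition or plain growth inhibition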
CSC inhib – cancer stem cell inhibition. inhibition, % at 7.5 µM. actives 1.1% (n = 300,000). cancer stem cell-like cells viability, luminescence; in the data active = inhibition above about 75%; inconclusive = no clear call, values can overlap the other calls; tested in HMLE shEcad cells
Calb FLC – affects C. albicans growth with fluconazole; actives 0.57% (n = 300,000); C. albicans CaCi-2 (fluconazole-resistant clinical isolate) + fluconazole, Alamar Blue growth, 48 h; growth inhibition, % (test concentration not listed);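 active = growth inhibition above about 58% in most replicates, limit read from the data, passing the limit was not always enough; inconclusive = exactly half the replicates above a set limit; inactive = most replicates below a set limit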;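 note: all wells also contain fluconazole at 8 µg/ml as a sub-toxic cotreatment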
Numbers stand for hits; n = inactive; u = inconclusive; x = not tested or not shown.

SMILES	Mdm2-MdmX inh	Beta apoptosis	T cruzi repl	SKKanGAS inh	CSC inhib	Calb FLC
O=C(N/N=C/c1ccccn1)c1ccc(Br)o1	n	x	n	n	n	n
Cc1cccc(NC(=O)c2ccccc2NC(=O)c2ccco2)c1	n	n	n	n	n	n
O=C(NC1CCSc2ccccc21)c1cccc(S(=O)(=O)N2CCOCC2)c1 (stereo not given)	n	x	n	n	n	n
COc1cc(CN(C)CCc2ccccc2)ccc1OCc1ccccc1	n	n	63	n	n	n
COc1cc(NC(=O)C2=C(C)OCCS2)c(Cl)cc1C(=O)NCCN(C)C	n	n	n	n	n	n
O=C(/C=C/c1ccncc1)c1ccc(NC(=O)c2ccccc2F)cc1	x	n	x	x	80.2	x
COc1ccc(NC(=O)c2ccc([N+](=O)[O-])o2)cc1	n	x	n	n	n	103
CN(c1ccccc1)c1nc(N)c([N+](=O)[O-])c(Nc2ccccc2F)n1	n	n	n	n	n	n
Cc1ccc(C)c2[nH]c(=O)c(CN(CCCN(C)C)C(=O)NCc3ccccc3)cc12	n	n	n	n	n	n
COc1ccccc1NC(=O)COC(=O)c1ccccc1OCC(=O)Nc1ccc(SC(F)F)cc1	n	n	n	n	n	n
CC(=O)c1cccc(Nc2cc(C)nc3ccc(C)cc23)c1	n	n	n	n	n	n
O=C(COc1ncnc2cc([N+](=O)[O-])ccc12)NCCc1ccc(Cl)cc1	n	n	55.7	n	n	n
COc1ccc(NC(=O)CN2C(=O)NC3(CCCC3)C2=O)cc1OC	n	n	n	n	n	n
Cc1cc(NC(=O)C(C)SCC(=O)OCC(=O)Nc2c(C)cccc2C(C)C)no1 (stereo not given)	n	n	x	x	x	x
CN1CCN(S(=O)(=O)c2cccc(C(=O)Nc3ccccc3N3CCCCC3)c2)CC1	n	n	n	n	n	n
Oc1ccc(/C=N/n2c3ccccc3c3ccccc32)cc1	n	n	n	71	n	n
O=[N+]([O-])c1cc(C(F)(F)F)ccc1NCCCCNS(=O)(=O)c1ccc(Cl)cc1	n	87.7	n	n	x	n
CCOC(=O)N1CCC(NC(=O)CC2C(=O)NCCN2Cc2ccccc2)CC1 (stereo not given)	n	x	n	n	n	n
CCOc1cc(/C=N/NC(N)=S)cc(Br)c1OCc1ccccc1C	n	n	79	n	n	n
N#Cc1ccc(C2=NC(C(F)(F)F)(C(F)(F)F)c3c(n(Cc4ccco4)c(=O)[nH]c3=O)N2)cc1	n	n	n	n	n	n
COc1ccc(C(=O)NC(=S)NNC(=O)c2ccc(C)cc2)cc1	n	n	n	83	n	107
Cc1cccc(N2CCN(C(=O)COc3ccc4c(C)cc(=O)oc4c3C)CC2)c1C	n	n	n	n	n	n
C=C1CCC[C@]2(C)C[C@H]3OC(=O)C(CN4CCOCC4)[C@H]3C[C@@H]12 (stereo not given in full)	n	n	n	n	n	n
CCCNC(=O)NC(=O)CN1C(=O)NC(C)(c2ccc3ccccc3c2)C1=O (stereo not given)	n	n	n	n	n	n
Cc1cccc(N2CCN(C(=O)c3ccc(Cl)c(S(=O)(=O)N4CCc5ccccc5C4)c3)CC2)c1C	n	n	59	n	n	n
SMILES	Mdm2-MdmX inh	Beta apoptosis	T cruzi repl	SKKanGAS inh	CSC inhib	Calb FLC
CCOC(=O)c1sc2nc3c(SCC(=O)O)cc(C(=O)c4cc(F)ccc4O)cn3c(=O)c2c1C	x	n	n	74.3	n	n
CCn1c2ccccc2c2cc(NC(=O)CNCC3CCCO3)ccc21 (stereo not given)	n	n	68.8	n	n	n
CC(C)c1ccc(OCC(=O)Nc2cccc(C(=O)Nc3ccccc3C(=O)O)c2)cc1	n	n	n	n	n	75.9
CCc1ccc2[nH]c(=O)c(CN(Cc3ccccc3)C(=O)Nc3ccccc3OC)cc2c1	n	n	66.1	n	n	n
CC1=C(C(N)=O)C(c2cccnc2)n2nc(-c3cccc(C)c3)nc2N1 (stereo not given)	n	n	65.6	n	n	n
COc1ccc(Oc2nc(C(F)(F)F)nc3ccccc23)cc1	n	n	n	51.8	n	n
O=C(CCl)NC(Cc1c[nH]c2ccc(OCc3ccccc3)cc12)C(=O)O (stereo not given)	n	x	n	n	n	n
O=C(/C=C/c1ccccc1)NC(=S)NNC(=O)c1cnccn1	n	78	n	64	87	n
Oc1ccc(-c2c(C3=CCCCC3)sc3ccccc23)cc1	x	n	n	56	n	n
CN1CCN(c2c(F)cc3c(=O)c(C(=O)O)cn4c3c2SCC4)CC1	n	n	n	n	n	n
O=C(N/N=C/c1c(O)ccc2ccccc12)Nc1ccccc1	n	n	n	92.9	n	n
CC(C)n1nnnc1SCC(=O)Nc1ccccc1F	n	x	n	n	n	n
O=C(N/N=C/c1ccccc1)c1ccc(OCc2ccccc2)cc1	n	n	n	n	x	n
Cc1nn(-c2ccccc2)c(N)c1C(c1ccc(C(C)C)cc1)c1c(C)nn(-c2ccccc2)c1N	n	97.3	n	n	n	n
COc1cccc(Nc2nc(-c3ccc(O)cc3)cs2)c1	n	n	n	n	116.6	n
CCN1CCN(C(=O)C(C)Sc2nnc3nc(C)cc(C)n23)CC1 (stereo not given)	n	n	x	x	x	x
COc1ccc(CCC(=O)OCC(=O)NCc2ccc(OC)c(OC)c2)cc1OC	n	n	x	x	n	x
Cc1cc(C)c2cccc(N)c2n1	n	n	n	n	n	n
CCN(Cc1ccccc1)Cc1ccc(OCc2ccccc2)c(OC)c1	n	n	n	n	n	n
CN(C(=O)CSc1ncnc2sccc12)C1CCCCC1	n	n	x	x	x	x
O=[N+]([O-])c1cc(S(=O)(=O)Nc2ccccc2)ccc1N1CCN(c2ccc(O)cc2)CC1	n	n	n	n	76.6	n
COc1cccc(NC(=O)COc2ccc3c(c2)CCC3)c1	n	n	n	n	x	100.5
O=C(O)/C=C/c1ccc(S(=O)(=O)Nc2ccc(C(=O)NCC(=O)O)cc2)cc1	n	n	n	n	n	50.2
Cc1ccc(NS(=O)(=O)c2ccc(C3CCCCC3)cc2)cc1	n	n	n	76	n	n
O=Cc1ccc(Oc2cc(-c3ccccc3)nc(-c3ccccc3)n2)cc1	n	n	n	n	99.6	n
Cc1ccnc(NC(c2ccsc2)c2ccc3ccc(C)nc3c2O)c1 (stereo not given)	n	n	62.6	92.9	n	n
CCCCc1nc(SCC(=O)Nc2cccc(Cl)c2)n[nH]1	n	x	n	n	n	n
COc1ccc(S(=O)(=O)Nc2cccc3c2O[C@H](CN(C)CC2CCCCC2)[C@@H](C)CN([C@H](C)CO)C3=O)cc1	n	n	x	x	n	x
CN(c1ccccc1)P(=O)(N(C)c1ccccc1)N(C)c1ccccc1	n	n	66.1	n	n	n

Compound activity (PubChem)
